The record followed here is PubChem BioAssay.

Assay [1] is described as follows: inhibitors of TNFa-induced NFkB p65 translocation, primary screen, imaging, HUVEC, MLSMR starter and 10KST1 sets (AID 438;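 active means inhibition above 20% together with a positive visual image hit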;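 further: compound added about 3h40 before a 20 min TNFalpha stimulation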;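 on inhibition: signal is the nuclear over cytoplasmic p65 intensity ratio per well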). Conditions: HUVEC TNFa-induced p65 nuclear translocation; cell count: measured here: nuclei count (cytotoxicity indicator), at 2.08 µM; inhibition: at 2 µM, stronger effect = higher value, 0% TNFa-plus-vehicle, 100% no-TNFa wells.
Assay [2] in a line: inhibitors of mutant huntingtin aggregation, primary screen, imaging, exon1htt(103Q)mCFP cells, high-content imaging (AID 483;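 active means visual image review flags a hit and inhibition of aggregation exceeds 20%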;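 further: compound exposure lasted 3 days before fixation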;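 on nuclei count: percent of the per-plate median nuclei count of sample wells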). To be noted: exon1htt(103Q)mCFP cell line, aggregate imaging, at 2 µM; inhibition of aggregation: stronger effect = higher value; nuclei count: measured here: cell count, toxicity.
Assay [3] is described as follows: inhibitors of E-selectin induction by TNFa, primary screen, imaging, HUVEC, immunofluorescence, MLSMR starter and 10KST1 sets (AID 487;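 active means visually confirmed hit in the image check and inhibition above 20%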;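 on inhibition: signal is fraction of cell area covered by stained E-selectin grains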;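 on nuclei count: 100% = median nuclei count of all wells on the same plate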). Conditions: HUVEC TNFalpha-induced E-selectin immunofluorescence imaging, at 2 µM; inhibition: stronger effect = higher value; nuclei count: measured here: cell number, toxicity.
The target of assay [4] is Voltage-gated potassium channel subunit beta-2 (Rattus norvegicus) (UniProt P62483). The assay can be described thus: KvBeta enzyme negative modulators, primary screen, biochemical, NADPH fluorescence (AID 622;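 active means fluorescence slope higher than the sample average by over 3 SD, cut at about -0.22 in these data, passing the limit was not always enough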;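 further: slope of raw intensity against log time taken from 70 to 1610 s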). To be noted: recombinant KvBeta, 4-cyanobenzaldehyde reduction, at 10 µM, stronger effect = higher value.
Voltage-gated potassium channel subunit beta-2 (Rattus norvegicus), sequence (P62483 whole entry, looked up): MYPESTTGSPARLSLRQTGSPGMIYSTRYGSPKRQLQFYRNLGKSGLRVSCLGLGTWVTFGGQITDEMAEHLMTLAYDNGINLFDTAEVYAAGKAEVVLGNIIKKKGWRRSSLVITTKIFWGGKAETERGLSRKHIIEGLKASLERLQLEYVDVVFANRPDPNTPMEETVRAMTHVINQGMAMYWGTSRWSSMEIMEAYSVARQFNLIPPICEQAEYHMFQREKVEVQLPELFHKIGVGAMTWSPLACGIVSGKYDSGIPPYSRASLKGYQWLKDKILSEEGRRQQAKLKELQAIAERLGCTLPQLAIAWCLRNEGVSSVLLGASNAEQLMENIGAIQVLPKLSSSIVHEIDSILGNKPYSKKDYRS
Assay [5] has the same target. The assay can be described thus: KvBeta positive modulators, primary screen, biochemical, NADPH fluorescence (AID 623;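 active means NADPH fluorescence slope more negative than the mean of all samples by about 3 SD, 99.7% confidence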;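 further: fluorescence intensity change per second fitted from 20 to 320 s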). To be noted: Recombinant KvBeta, NADPH fluorescence decrease slope, 10 min; at 10 µM; stronger effect = lower value.
The target of assay [6] is Muscarinic acetylcholine receptor M4 (Homo sapiens) (UniProt P08173). Put plainly: compounds altering M4/GIRK thallium flux, either direction, primary screen, M4 allosteric agonist project, cell-based, HEK293 M4/GIRK, BTC-AM (AID 625;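 active means fluorescence slope after compound addition differing from the mean of all tested samples at 99.7% confidence, mostly higher but some lower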;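 further: thallium influx through GIRK channels coupled to M4 in HEK293 cells with BTC-AM dye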). To be noted: at 10 µM, actives lie on both sides. Summed up: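 System: HEK293 cells with M4 receptor and GIRK channels | Incubation: Cells overnight at 37 °C, BTC-AM loading 1 h, reads 2 min total | Technique: Kinetic BTC-AM fluorescence sampled at 1 Hz, 10 s pre-addition baseline | Measure: Post-addition slope, 15–24 s, of baseline-normalized fluorescence | Control set: Carbachol positive, DMSO negative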
Muscarinic acetylcholine receptor M4 (Homo sapiens), sequence (P08173 whole entry, looked up): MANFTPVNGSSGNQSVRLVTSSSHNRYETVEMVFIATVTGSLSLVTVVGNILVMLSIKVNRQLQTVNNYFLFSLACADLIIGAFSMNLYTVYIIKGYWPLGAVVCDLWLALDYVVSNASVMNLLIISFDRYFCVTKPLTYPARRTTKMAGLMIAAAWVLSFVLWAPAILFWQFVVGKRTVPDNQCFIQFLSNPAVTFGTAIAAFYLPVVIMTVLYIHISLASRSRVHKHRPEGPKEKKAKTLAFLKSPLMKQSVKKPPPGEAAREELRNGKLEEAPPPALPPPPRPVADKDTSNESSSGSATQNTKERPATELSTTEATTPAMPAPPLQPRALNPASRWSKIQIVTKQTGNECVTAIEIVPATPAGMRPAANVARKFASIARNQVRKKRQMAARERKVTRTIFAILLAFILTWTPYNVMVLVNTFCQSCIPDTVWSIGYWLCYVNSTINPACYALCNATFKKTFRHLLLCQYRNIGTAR

Assay [7] can be described thus: inhibitors of Sendai virus-induced IRF3 signaling, primary screen, TLR/RLR signaling modifier project, cell-based, Sendai virus stimulus, luciferase, 10K MLSCN set (AID 602276).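 Further: firefly luciferase from ISG56 promoter only with Renilla not read in this screen; 0% = Sendai virus plus DMSO and 100% = medium plus DMSO without virus.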 To be noted: HEK293 RL24 IRF3 luciferase reporter, at 10 µM, stronger effect = higher value. (Reporter assays use an easily measured gene product as a stand-in for the process of interest.)
A short description of assay [8]: inhibitors of poly I:C-induced TLR3 signaling, primary screen, cell-based, poly I:C stimulus, luciferase, 10K MLSCN set (AID 602277;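 active means inhibition of the reporter signal at or above 50%; inactive means inhibition below 50%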). Conditions: HEK293-TLR3 RL24 IRF3 luciferase reporter, at 10 µM, stronger effect = higher value.

Calls of active or inactive are those of the source.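 How the source made its calls, unless noted: active means inhibition at or above 50% at 10 µM; inactive means inhibition below 50%.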

As to `CCOC(=O)N1CCC2(CC1)CC(=O)c1c(ccc3oc(C(=O)O)c(C)c13)O2`, the cell count in assay [1] was 313. Besides, the inhibition (usually the change of the read-out against control, counted positive when it falls) in assay [1] is -4.1% (inactive); in assay [3] it was -83.8% (inactive); in assay [7], 0.598% (inactive); in assay [8], 11.3% (inactive). In addition, the inhibition of aggregation in assay [2] was -17.7% (inactive). Also, the results for the nuclei count in assay [2] and in assay [3] were 99% and 105%, respectively. The fluorescence slope in assay [4] is -0.413 (inactive); in assay [6], 0.00564 (inactive). The NADPH fluorescence slope in assay [5] is -1.7e-05 (inactive).
As for `COc1ccc(N2CCN(C(c3cccs3)C(C)NC(=O)c3ccco3)CC2)cc1` (centres undefined), the cell count in assay [1] came out at 467. Besides, the inhibition was 5.5% (inactive) in assay [1], 11.8% (inactive) in assay [3], 8.09% (inactive) in assay [7] and 22.4% (inactive) in assay [8]. Moreover, the inhibition of aggregation in assay [2] was -7.1% (inactive). For the same compound, the nuclei count in assay [2] is 83.9%; in assay [3] it was 101%. Moreover, the fluorescence slope in assay [4] was -0.368 (inactive); in assay [6] it was 0.00502 (inactive). Besides, the NADPH fluorescence slope in assay [5] was -7.2e-05 (inactive).
Consider `N#Cc1nc(COc2ccccc2)oc1NCCN1CCOCC1`, for which the cell count in assay [1] came to 778. In addition, the inhibition is 1.6% (inactive) in assay [1], -14.1% (inactive) in assay [3], 2.21% (inactive) in assay [7] and 2.82% (inactive) in assay [8]. Further, the inhibition of aggregation in assay [2] was -34.9% (inactive). Also, the nuclei count in assay [2] worked out at 96.4%; in assay [3], 102%. The fluorescence slope was -0.569 (inactive) in assay [4] and 0.00627 (inactive) in assay [6]. The NADPH fluorescence slope in assay [5] was 2.2e-05 (inactive).
For `c1ccc(-c2noc(-c3cccnc3)n2)nc1`, the cell count in assay [1] is 359. Moreover, the inhibition is -2.1% (inactive) in assay [1], -85.3% (inactive) in assay [3], 0.927% (inactive) in assay [7] and -38.1% (inactive) in assay [8]. In assay [2], the inhibition of aggregation was 0.3% (inactive). Also, the figures for the nuclei count in assay [2] and in assay [3] were 102% and 96.9%, respectively. Besides, the fluorescence slope in assay [4] is -0.575 (inactive); in assay [6] it was 0.00712 (inactive). Also, the NADPH fluorescence slope in assay [5] is -4.4e-05 (inactive).
Take `CCC(C)NC(=O)c1cc(-c2ccc(OC)cc2)on1` (centres undefined): in assay [1], the cell count amounted to 689. The inhibition was -15.5% (inactive) in assay [1], 13.2% (inactive) in assay [3], -45.5% (inactive) in assay [7] and -170% (inactive) in assay [8]. Also, the inhibition of aggregation in assay [2] was 1.3% (inactive). Also, the nuclei count in assay [2] was found to be 101%; in assay [3], 108%. Also, the fluorescence slope in assay [4] is -0.286 (inactive); in assay [6], 0.00668 (inactive). Moreover, the NADPH fluorescence slope in assay [5] was -1.4e-05 (inactive).
`c1ccc(-c2noc(C34CC5CC(CC(C5)C3)C4)n2)nc1`: the cell count in assay [1] came out at 362. Moreover, the inhibition is 10.2% (inactive) in assay [1], -53.7% (inactive) in assay [3], -32.9% (inactive) in assay [7] and -64.6% (inactive) in assay [8]. Moreover, in assay [2], the inhibition of aggregation is 17.1% (inactive). Further, the nuclei count in assay [2] stood at 98.3%; in assay [3] it was 102%. In addition, the fluorescence slope in assay [4] was -0.554 (inactive); in assay [6] it was 0.00439 (inactive). Also, the NADPH fluorescence slope in assay [5] was -0.00016 (inactive).
For `Cc1ccc(-c2cc(C(=O)Nc3cc(C)ccc3C)[nH]n2)c(O)c1`, the cell count in assay [1] amounted to 390. Also, the inhibition in assay [1] is -4.3% (inactive); in assay [3] it was -50.5% (inactive); in assay [7], -2.53% (inactive); in assay [8] it was -27.3% (inactive). Besides, the inhibition of aggregation in assay [2] is 3.8% (inactive). For the same compound, the nuclei count in assay [2] was determined as 120%; in assay [3] it was 144%. Moreover, the results for the fluorescence slope in assay [4] and in assay [6] were -0.362 (inactive) and 0.00727 (inactive), respectively. Further, the NADPH fluorescence slope in assay [5] was 2.9e-05 (inactive).
For `CNC(=O)CSc1nnc(-c2cc(C)cc(C)c2)o1`, the cell count in assay [1] is 669. The inhibition in assay [1] was -5% (inactive); in assay [3] it was -34.6% (inactive); in assay [7], 4.57% (inactive); in assay [8] it was -12.1% (inactive). Besides, in assay [2], the inhibition of aggregation was 0.4% (inactive). The nuclei count stood at 123% in assay [2] and 124% in assay [3]. Moreover, the figures for the fluorescence slope in assay [4] and in assay [6] were -0.547 (inactive) and 0.00519 (inactive), respectively. In addition, in assay [5], the NADPH fluorescence slope was -3.9e-05 (inactive).
For the compound `Cc1ccc(C)c(-c2nc3ccc(N)cc3[nH]2)c1`, in assay [1], the cell count came out at 340. The inhibition is 3.9% (inactive) in assay [1], -114% (inactive) in assay [3], 15.4% (inactive) in assay [7] and -9.14% (inactive) in assay [8]. The inhibition of aggregation in assay [2] was 30.3% (inactive). Besides, the nuclei count is 77.7% in assay [2] and 100% in assay [3]. For the same compound, the fluorescence slope in assay [4] was -0.0465 (active); in assay [6], 0.00338 (inactive). Moreover, the NADPH fluorescence slope in assay [5] is -3.5e-05 (inactive).
As for `CC(=O)NC1(c2nnnn2CCOC(=O)Nc2ccc(Cl)cc2)CCCCC1`, in assay [1], the cell count is 559. For the same compound, the inhibition was -12.5% (inactive) in assay [1], -23.9% (inactive) in assay [3], 9.27% (inactive) in assay [7] and 8.82% (inactive) in assay [8]. The inhibition of aggregation in assay [2] is 2.9% (inactive). For the same compound, the nuclei count in assay [2] worked out at 84.6%; in assay [3] it was 91.3%. Also, the fluorescence slope in assay [4] is -0.513 (inactive); in assay [6], 0.0035 (inactive). The NADPH fluorescence slope in assay [5] is -0.000175 (inactive).
`COc1ccc(OC)c(Nc2cc(-c3ccccc3)nc(N)n2)c1`: the cell count in assay [1] stood at 423. For the same compound, the inhibition in assay [1] is 9.2% (inactive); in assay [3] it was -25.1% (inactive); in assay [7], 46.6% (inactive); in assay [8] it was 86.6% (active). Also, in assay [2], the inhibition of aggregation was -34.6% (inactive). The nuclei count in assay [2] is 0.5%; in assay [3] it was 115%. For the same compound, the fluorescence slope in assay [4] was -0.548 (inactive); in assay [6] it was 0.00508 (inactive). Moreover, the NADPH fluorescence slope in assay [5] is 4.9e-06 (inactive).
Consider `CCOC(=O)c1c(NC(=O)CSc2nnc(-c3cccnc3)o2)sc(C)c1C`, for which the cell count in assay [1] is 431. Moreover, the inhibition in assay [1] is -13.1% (inactive); in assay [3], -15% (inactive); in assay [7], 3.63% (inactive); in assay [8] it was 16.6% (inactive). In addition, the inhibition of aggregation in assay [2] is 24.3% (inactive). Further, the nuclei count in assay [2] turned out to be 73.6%; in assay [3] it was 98.1%. In addition, the fluorescence slope in assay [4] was -0.484 (inactive); in assay [6], 0.00591 (inactive). For the same compound, in assay [5], the NADPH fluorescence slope was 4.4e-06 (inactive).
As for `COC(=O)c1[nH]c2cc(OC)ccc2c1NC(=O)CCN1CCCCC1`, the cell count in assay [1] amounted to 290. Moreover, the inhibition in assay [1] is 10.8% (inactive); in assay [3], -82.1% (inactive); in assay [7], -3.43% (inactive); in assay [8] it was 3.78% (inactive). In addition, the inhibition of aggregation in assay [2] is -12.7% (inactive). Further, the nuclei count in assay [2] came to 70.3%; in assay [3], 164%. Besides, the fluorescence slope is -0.55 (inactive) in assay [4] and 0.0032 (inactive) in assay [6]. Moreover, in assay [5], the NADPH fluorescence slope is -5.4e-05 (inactive).
On to `COc1ccc(-n2nnc3c(=O)n(C/C=C/c4ccccc4)cnc32)cc1`, for which the cell count in assay [1] was 585. Also, the inhibition is -6.7% (inactive) in assay [1], -31.4% (inactive) in assay [3], 12.8% (inactive) in assay [7] and 7.09% (inactive) in assay [8]. In assay [2], the inhibition of aggregation is -19% (inactive). The figures for the nuclei count in assay [2] and in assay [3] were 102% and 115%, respectively. Moreover, the fluorescence slope in assay [4] is -0.218 (inactive); in assay [6] it was 0.00695 (inactive). Besides, the NADPH fluorescence slope in assay [5] is -1.5e-05 (inactive).
